Laboratory results taken from ChEMBL document CHEMBL4004836, “Design, synthesis and anticancer properties of IsoCombretaQuinolines as potent tubulin assembly inhibitors” (Eur J Med Chem, 2017).
Active and inactive are the calls of the source. The calls are words filed in the database; no cut-off is given here.

Tests used:
[1] = Cytotoxicity against human U87 cells assessed as decrease in cell growth after 72 hrs by resazurin dye-based fluorimetric method; type: functional, U-87MG ATCC; conditions: U-87 MG
Procedure, shortened: (§1)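 Lines grown in RPMI 1640 with 10% FCS and 1% glutamine, 37 °C, 5% CO2. K562R is a doxorubicin-resistant K562 line. Seeded 5 × 10^3 cells/well, compound in DMSO (<0.1%) added after 24 h, then 72 h exposure. Resazurin for 2 h, fluorescence ex 560/em 590 nm. IC50 from 50% fluorescence drop versus untreated cells. Triplicate, averaged.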

[2] = Inhibition of sheep brain tubulin assembly by DAPI staining-based fluorimetric method; parameters: species or system Ovis aries
Procedure, shortened: (§2)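 Sheep brain tubulin purified by two assembly-disassembly cycles, about 2-3 mg/mL in 0.1 M MES, 0.5 mM MgCl2, 1 mM EGTA, 1 mM GTP, pH 6.6. Assembly followed by DAPI fluorescence at 37 °C. IC50 = concentration halving maximum assembly rate versus no compound. Single-point values given as % inhibition at 100 µM. Mean of three experiments.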

[3] = tested on: K562; test: Cytotoxicity against human K562 cells assessed as decrease in cell growth after 72 hrs by resazurin dye-based fluorimetric method; type: functional; conditions: K562, 72 h; procedure, shortened: as §1
[4] = tested on: K-562R; test: Cytotoxicity against human K562R cells assessed as decrease in cell growth after 72 hrs by resazurin dye-based fluorimetric method; type: functional; procedure, shortened: as §1
[5] = tested on: A549; test: Cytotoxicity against human A549 cells assessed as decrease in cell growth after 72 hrs by resazurin dye-based fluorimetric method; type: functional; conditions: A549, 72 h
Procedure, shortened: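 A549 grown in DMEM (4.5 g/L glucose, 10% FCS, 1% glutamine), 37 °C, 5% CO2. Seeded 5 × 10^3 cells/well, compound in DMSO (<0.1%) added after 24 h, 72 h exposure. Resazurin (CellTiter-Blue) for 2 h, fluorescence ex 560/em 590 nm. IC50 = concentration halving fluorescence versus untreated cells. Triplicate; mean of three experiments.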

[6] = tested on: HCT-116; test: Cytotoxicity against human HCT116 cells assessed as decrease in cell growth after 72 hrs by resazurin dye-based fluorimetric method; type: functional; conditions: HCT-116, 72 h; procedure, shortened: as §1
[7] = species: Ovis aries; test: Inhibition of sheep brain tubulin assembly at 100 uM by DAPI staining-based fluorimetric method relative to control; procedure, shortened: as §2
[8] = tested on: A549; test: Cell cycle arrest in human A549 cells assessed as accumulation at G2/M phase at 10 nM after 24 hrs by propidium iodide staining-based flow cytometric method; type: functional
Procedure, shortened: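 Exponentially growing A549 cells exposed for 24 h to 0.5, 1, 5 or 10 nM, with DMSO alone as control. DNA content read by propidium iodide staining and flow cytometry to give the cell-cycle profile.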

[9] = tested on: A549; test: Induction of microtubule network fragmentation in human A549 cells after 24 hrs by DAPI staining-based inverted microscopic method; type: cell-based
Procedure, shortened: (§3)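 A549 cells on chamber slides, 24 h with or without compound. Fixed in 2% paraformaldehyde for 30 min, permeabilized with 0.25% Triton X-100, blocked with 1% BSA/10% goat serum. Mouse anti-β-tubulin overnight at 4 °C, then Alexa 647 secondary with Hoechst 33258 for 2 h, Alexa 488 phalloidin for F-actin. Imaged by inverted microscope, 60X oil objective.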

[10] = tested on: A549; test: Disruption of microtubule network organization in human A549 cells assessed as decrease in mitotic spindle formation after 24 hrs by DAPI staining-based inverted microscopic method; type: cell-based; procedure, shortened: as §3

Row | IC50 [2] [µM] | inhibition [7] [%] | Compound | IC50 [1] [µM] | IC50 [3] [µM] | IC50 [4] [µM] | IC50 [5] [µM] | IC50 [6] [µM] | Activity [8] | Activity [9] | Activity [10]
1 | 1.1 | – | C=C(c1ccc(OC)cc1)c1cc(C#N)nc2ccccc12 | 0.001 | 0.009 | 0.0009 | 0.05 | 0.0016 | – | – | –
2 | 0.6 | – | C=C(c1ccc(OC)c(O)c1)c1nc(C)nc2ccccc12 | 0.0061 | – | – | – | – | – | – | –
3 | – | – | C=C(c1ccc(OC)cc1)c1cc(C(F)(F)F)nc2ccccc12 | 0.0217 | – | – | – | – | – | – | –
4 | – | 24 | C=C(c1ccc(OC)cc1)c1nc2ccccc2nc1C | 0.69 | – | – | – | – | – | – | –
5 | 1.9 | – | COc1ccc(C(=CC#N)c2cc(C)nc3ccccc23)cc1 | 0.00025 | 0.017 | 0.0066 | 0.079 | 0.0132 | – | – | –
6 | 17.1 | – | C=C(c1ccc(OC)cc1)c1cc(C)cc2ccccc12 | 0.14 | – | – | – | – | – | – | –
7 | 14.3 | – | C=C(c1ccc(OC)cc1)c1cc(CO)nc2ccccc12 | 0.39 | – | – | – | – | – | – | –
8 | 2.2 | – | C=C(c1ccc(OC)c(F)c1)c1cc(C)nc2ccccc12 | 0.004 | 0.005 | 0.0024 | 0.0095 | 0.0096 | – | – | –
9 | 3.9 | – | C=C(c1ccc(OC)c(O)c1)c1cc(C)nc2ccccc12 | 0.0015 | 0.0018 | 0.0024 | 0.0004 | 0.0009 | Active | Dose-dependent effect | Dose-dependent effect
10 | – | 29 | C=C(c1ccc(OC)cc1)c1cc(C(=O)O)nc2ccccc12 | 0.075 | – | – | – | – | – | – | –
11 | 7.2 | – | COc1ccc(C(=O)c2cc(C)nc3ccccc23)cc1 | 0.025 | 0.139 | 0.052 | – | 0.13 | – | – | –
12 | 3.9 | – | C=C(c1ccc(OC)cc1)c1cc(C(=O)OC)nc2ccccc12 | 0.0023 | 0.088 | 0.018 | – | 0.16 | – | – | –
13 | 1.1 | – | C=C(c1ccc(OC)cc1)c1cc(C)nc2ccccc12 | 0.021 | 0.017 | 0.0007 | 0.0185 | 0.003 | – | – | –
14 | – | – | C=C(c1ccc(OC)cc1)c1nc(C)nc2ccccc12 | 0.04 | – | – | – | – | – | – | –
15 | – | 53 | C=C(c1ccc(OC)cc1)c1nc(C)cc2ccccc12 | 0.3 | – | – | – | – | – | – | –
16 | 23.8 | – | C=C(c1ccc(OC)cc1)c1cc(C(N)=O)nc2ccccc12 | 0.24 | – | – | – | – | – | – | –

Row | Compound | IC50 [2] [µM] | inhibition [7] [%] | IC50 [1] [µM] | IC50 [3] [µM] | IC50 [4] [µM] | IC50 [5] [µM] | IC50 [6] [µM] | Activity [8] | Activity [9] | Activity [10]
17 | C=C(c1ccc(OC)c(O)c1)c1cc(OC)c(OC)c(OC)c1 | 2 | – | 0.0078 | 0.0008 | 0.0011 | 0.0082 | – | – | – | –
